This note sets out measurements from ChEMBL document CHEMBL4765371, “Synthesis and evaluation of Na/K-ATP-ase inhibiting and cytotoxic in vitro activities of oleandrigenin and its selected 17β-(butenolidyl)- and 17β-(3-furyl)- analogues” (Eur J Med Chem, 2020).

Calls of active or inactive are those of the source. The calls are words filed in the database; no cut-off is given here.

One assay concerns MCF7. Description: Cytotoxicity against human MCF7 cells assessed as reduction in cell viability incubated for 72 hrs by resazurin assay. It counts as functional, cell-based. The note with it: MCF7, 72 h. The gist of the method: (§1)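 Cells (CEM, HeLa, MCF7, BJ fibroblasts) exposed to compounds for 72 h, viability read by resazurin staining. Values are means ± SD from at least three independent experiments run in triplicate.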

In a further assay the test system is CCRF-CEM. In words: Cytotoxicity against human CEM cells assessed as reduction in cell viability incubated for 72 hrs by resazurin assay. It counts as functional, cell-based. In outline:
as §1

Another assay relates to BJ. In words: Cytotoxicity against human BJ cells assessed as reduction in cell viability incubated for 72 hrs by resazurin assay. Format: cell-based. In outline: as §1
For a further assay, the species on record is Sus scrofa. In words: Inhibition of porcine kidney Na+/K+ ATPase at 50 uM assessed as enzyme residual activity using ATP as substrate incubated for 2 mins followed by substrate addition and measured after 6 mins (reference value: 100 +/-3.16%). The note with it: time 8.0 min. It counts as tissue-based.
Assay [1] deals with HeLa. In words: Cytotoxicity against human HeLa cells assessed as reduction in cell viability incubated for 72 hrs by resazurin assay. Format: functional, cell-based. In outline:
as §1

Assay [2] relates to HeLa. Description: Induction of apoptosis in human HeLa cells assessed as reduction in Rb phosphorylation at 1 to 10 uM incubated for 24 hrs by Western blotting analysis. It counts as functional, cell-based. The note with it: dose 1-10 µM. The gist of the method: (§2)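 HeLa cells treated 24 h at 1 and 10 µM. Lysates resolved by SDS-PAGE and immunoblotted for PARP-1, caspase-7 zymogen and fragment, Mcl-1, Bcl-2, p53, phospho-Rb, total Rb, phospho-Src (Tyr416) and total Src. β-actin used as loading control. Compared with untreated controls; three repeats.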

In assay [3] the test system is HeLa. In words: Induction of apoptosis in human HeLa cells assessed as fold increase in caspase 3/7 activity at 1 to 10 uM incubated for 24 hrs by fluorescence based assay relative to control. Format: functional. The note with it: dose 1-10 µM.
For assay [4], the system named is HeLa. In words: Induction of apoptosis in human HeLa cells assessed as reduction in Rb level at 1 to 10 uM incubated for 24 hrs by Western blotting analysis. It counts as functional, cell-based. The note with it: dose 1-10 µM. In outline:
as §2

Assay [5] concerns HeLa. Description: Induction of cell cycle arrest in human HeLa cells assessed as decrease in accumulation of cells at G0/G1 phase at 1 to 10 uM incubated for 24 hrs by PI staining based flow cytometry analysis relative to control. It counts as functional. On the set-up: scale not given: the % may be the effect or the level left. The note with it: dose 1-10 µM. The gist of the method: (§3)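 HeLa cells treated 24 h at 1 or 10 µM, then harvested, fixed and stained with propidium iodide. DNA content measured by flow cytometry and cells assigned to subG1 (apoptotic), G0/G1, S and G2/M. Compared with untreated and DMSO-only controls. Means of three independent experiments in triplicate; one-way ANOVA, p < 0.05.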

For assay [6], the system named is HeLa. In words: Induction of apoptosis in human HeLa cells assessed as increase in PARP-1 cleavage at 10 uM incubated for 24 hrs by Western blotting analysis. Format: functional, cell-based. In outline: as §2
The test system of assay [7] is HeLa. In words: Downregulation of p53 protein expression in human HeLa cells at 1 to 10 uM incubated for 24 hrs by Western blotting analysis. It counts as functional, cell-based. The note with it: dose 1-10 µM. The gist of the method:
as §2

Assay [8] deals with HeLa. In words: Induction of apoptosis in human HeLa cells assessed as increase in caspase 7 fragmentation at 1 to 10 uM incubated for 24 hrs by Western blotting analysis. The note with it: dose 1-10 µM. It counts as functional, cell-based. The gist of the method: as §2
For assay [9], the system named is HeLa. Description: Downregulation of Src kinase activity in human HeLa cells assessed as decrease in Src kinase phosphorylation at Tyr416 residue at 1 uM incubated for 24 hrs by Western blotting analysis.
In assay [10] the test system is HeLa. In words: Effect on Src kinase protein expression in human HeLa cells at 1 uM incubated for 24 hrs by western blot analysis. Format: functional, cell-based. The gist of the method: as §2
Assay [11] deals with HeLa. Description: Induction of cell cycle arrest in human HeLa cells assessed as increase in accumulation at S phase at 1 to 10 uM incubated for 24 hrs by PI staining based flow cytometry analysis. It counts as functional. The note with it: dose 1-10 µM. The gist of the method:
as §3

For assay [12], the system named is HeLa. In words: Induction of apoptosis in human HeLa cells assessed as downregulation of Mcl1 protein expression at 1 to 10 uM incubated for 24 hrs by Western blotting analysis. It counts as functional, cell-based. The note with it: dose 1-10 µM. In outline: as §2
For assay [13], the system named is HeLa. Description: Induction of cell cycle arrest in human HeLa cells assessed as increase in accumulation at G2/M phase at 1 uM incubated for 24 hrs by PI staining based flow cytometry analysis relative to control. It counts as functional. In outline: as §3
The test system of assay [14] is HeLa. Description: Induction of apoptosis in human HeLa cells assessed as downregulation of Bcl2 protein expression at 1 uM incubated for 24 hrs by Western blotting analysis. It counts as functional, cell-based. In outline: as §2
The subject of assay [15] is HeLa. Description: Induction of cell cycle arrest in human HeLa cells assessed as increase in accumulation at G2/M phase at 10 uM incubated for 24 hrs by PI staining based flow cytometry analysis relative to control. It counts as functional. In outline:
as §3

Assay [16] has as its system HeLa. Description: Induction of cell cycle arrest in human HeLa cells assessed as increase in accumulation at subG1 phase at 1 to 10 uM incubated for 24 hrs by PI staining based flow cytometry analysis relative to control. It counts as functional. The note with it: dose 1-10 µM. The gist of the method: as §3
Assay [17] has as its system HeLa. Description: Induction of apoptosis in human HeLa cells assessed as downregulation of Bcl2 protein expression at 1 to 10 uM incubated for 24 hrs by Western blotting analysis. It counts as functional, cell-based. The note with it: dose 1-10 µM. In outline: as §2
Assay [18] concerns HeLa. Description: Induction of apoptosis in human HeLa cells assessed as reduction in Rb phosphorylation at 1 uM incubated for 24 hrs by Western blotting analysis. Format: functional, cell-based. In outline:
as §2

On to `C[C@]12CC[C@H](O)C[C@H]1CC[C@@H]1[C@@H]2CC[C@]2(C)[C@@H](c3ccoc3)[C@@H](O)[C@H]3O[C@]132`, for which the IC50 in the assay with MCF7, in the assay on CCRF-CEM, in the assay with BJ and in the assay with HeLa [1] was over 50 µM throughout. Further, in the assay listed under Sus scrofa, the Activity is 75.5%.
Regarding `CC(=O)O[C@H]1C[C@]2(O)[C@@H]3CC[C@@H]4C[C@@H](O[Si](C)(C)C(C)(C)C)CC[C@]4(C)[C@H]3CC[C@]2(C)[C@H]1c1ccoc1`, the half-maximal inhibitory concentration (IC50) in the assay with MCF7, in the assay with CCRF-CEM, in the assay on BJ and in the assay with HeLa [1] was over 50 µM each time. In the assay listed under Sus scrofa, the Activity was determined as 69.1%.
With `CC(C)(C)[Si](C)(C)O[C@H]1CC[C@@]2(C)[C@H](CC[C@@H]3[C@@H]2CC[C@]2(C)[C@@H](c4ccoc4)[C@@H](O)[C@H]4O[C@]342)C1`, the concentration for half-maximal inhibition (IC50) with MCF7 worked out at 14 µM; in the assay on CCRF-CEM, 34.7 µM; with BJ, 16.3 µM; in the assay with HeLa [1], 32.3 µM. Moreover, the Activity in the assay listed under Sus scrofa was 74.4%.
As for `CC(=O)O[C@H]1C[C@@]23O[C@@H]4OC(=O)C=C4[C@@H]1[C@@]2(C)CC[C@H]1[C@H]3CC[C@@H]2C[C@@H](O)CC[C@@]21C`, the IC50 in the assay on MCF7, in the assay on CCRF-CEM, in the assay on BJ and in the assay with HeLa [1] was over 50 µM each time. In addition, the Activity in the assay filed under Sus scrofa was determined as 83.9%.
On to `CC(C)(C)[Si](C)(C)O[C@H]1CC[C@@]2(C)[C@H](CC[C@@H]3[C@@H]2CC[C@]2(C)[C@@H](c4ccoc4)[C@@H](O)C[C@]32O)C1`, for which the IC50 in the assay with MCF7 stood at 19.4 µM; in the assay with CCRF-CEM it was 9.9 µM; with BJ, 5.8 µM; in the assay on HeLa [1] it was 26.7 µM. Besides, the Activity in the assay listed under Sus scrofa was 15.1%.
As to `CO[C@H]1C[C@H](O[C@H]2CC[C@@]3(C)[C@H](CC[C@@H]4[C@@H]3CC[C@]3(C)[C@@H](C5=CC(=O)OC5)[C@@H](OC(C)=O)C[C@]43O)C2)O[C@@H](C)[C@@H]1O`, in the assay filed under Sus scrofa, the Activity came to 59.2%.
In the case of `CC(=O)O[C@H]1C[C@]2(O)[C@@H]3CC[C@@H]4C[C@@H](O)CC[C@]4(C)[C@H]3CC[C@]2(C)[C@H]1c1ccoc1`, the IC50 in the assay with MCF7 was determined as 16.1 µM; in the assay on CCRF-CEM it was 9.4 µM; with BJ, 4 µM; in the assay on HeLa [1], 14.2 µM. The Activity in the assay filed under Sus scrofa was determined as 42.4%.
For the molecule `CC(=O)O[C@H]1C[C@]2(O)[C@@H]3CC[C@@H]4C[C@@H](O)CC[C@]4(C)[C@H]3CC[C@]2(C)[C@H]1C1=CC(=O)OC1`, the result with HeLa [2], with HeLa [4], in the assay on HeLa [6] and in the assay on HeLa [8] was Active. In addition, in the assay on HeLa [3], the “fold change (FC)” value is given as 2. For the same molecule, the Activity amounted to 64.8% in the assay listed under Sus scrofa and 4.4% in the assay on HeLa [5]. Further, the inhibition result in the assay with HeLa [7] was “Active”.
As to `CC(=O)O[C@H]1CC[C@@]2(C)[C@H](CC[C@@H]3[C@@H]2CC[C@]2(C)[C@@H](C4=CC(=O)OC4)[C@@H](OC(C)=O)C[C@]32O)C1` [GITOXIGENIN DIACETATE], the outcome in the assay with HeLa [2], in the assay on HeLa [11], in the assay with HeLa [12], in the assay with HeLa [14], with HeLa [4] and with HeLa [6] was Active. Further, the result in the assay with HeLa [8] was Active. For the same molecule, the IC50 worked out at 1.7 µM with MCF7, 0.4 µM in the assay on CCRF-CEM, 0.2 µM in the assay on BJ and 1.1 µM with HeLa [1]. The inhibition result in the assay with HeLa [9] and with HeLa [7] was “Active” throughout. Besides, the result in the assay with HeLa [10] was inactive. Also, the “fold change (FC)” value in the assay with HeLa [3] and with HeLa [16] was 2 each time. Besides, the Activity in the assay on HeLa [13] amounted to 13.1%; in the assay with HeLa [15], 11.9%; in the assay listed under Sus scrofa, 101%; in the assay with HeLa [5] it was 4.4%.
`C[C@]12CC[C@H](O)C[C@H]1CC[C@@H]1[C@@H]2CC[C@]2(C)[C@@H](c3ccoc3)[C@@H](O)C[C@]12O`: the outcome in the assay with HeLa [17], in the assay on HeLa [11], in the assay on HeLa [12], in the assay with HeLa [13], in the assay on HeLa [15] and in the assay with HeLa [4] was Active. Besides, the result with HeLa [6] and with HeLa [8] was Active. Also, the IC50 in the assay on MCF7 turned out to be 10.6 µM; in the assay on CCRF-CEM, 3.6 µM; in the assay on BJ, 1.9 µM; in the assay on HeLa [1], 14.5 µM. For the same molecule, the inhibition result in the assay on HeLa [9] and with HeLa [7] was “Active” throughout. Also, the outcome in the assay with HeLa [10] and in the assay with HeLa [18] was inactive. In addition, the “fold change (FC)” value in the assay on HeLa [3] and in the assay on HeLa [16] was 2 each time. Besides, the results for the Activity in the assay filed under Sus scrofa and with HeLa [5] were 7.9% and 4.4%, respectively.
In the case of `CC(=O)O[C@H]1C[C@]2(O)[C@@H]3CC[C@@H]4C[C@@H](O[Si](C)(C)C(C)(C)C)CC[C@]4(C)[C@H]3CC[C@]2(C)[C@H]1C1=CC(=O)OC1`, the IC50 amounted to 20.3 µM in the assay with MCF7, 17.3 µM with CCRF-CEM, 10.6 µM in the assay on BJ and 34.1 µM in the assay on HeLa [1]. For the same molecule, in the assay listed under Sus scrofa, the Activity was found to be 79.3%.
Regarding `CC(=O)O[C@H]1CC[C@@]2(C)[C@H](CC[C@@H]3[C@@H]2CC[C@]2(C)[C@@H](c4ccoc4)[C@@H](OC(C)=O)C[C@]32O)C1`, the half-maximal inhibitory concentration (IC50) came out at 20.2 µM in the assay on MCF7, 14.2 µM with CCRF-CEM, 6.2 µM in the assay on BJ and 43.1 µM in the assay on HeLa [1]. In the assay listed under Sus scrofa, the Activity came out at 79.9%.
